Experiments:
Type in all cases: functional, cell-based
[1] = Cytotoxicity against human SKBR cells after 72 hrs by alamar blue assay
Method in brief: (§1)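 Cells seeded at 800–1000 per well (20–25 cells/µL) and left overnight to attach. Compounds were diluted serially from 10 mM DMSO stocks and tested at 8 final concentrations, 50 to 0.39 µM, in triplicate for 72 h. Vehicle control was 0.5% DMSO. Alamar blue was added to 10% final and fluorescence read after 4 h (ex 530, em 560 nm). Viability was expressed as percent of vehicle, and IC50 taken as 50% kill versus control.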

[2] = Cytotoxicity against human M4E cells after 72 hrs by alamar blue assay; method in brief: as §1
M14 = assay: Cytotoxicity against human M14 cells after 72 hrs by alamar blue assay; settings: M14, 72 h; method in brief: as §1
NCI-H1299 = assay: Cytotoxicity against human NCI-H1299 cells after 72 hrs by alamar blue assay; settings: NCI-H1299, 72 h; method in brief: as §1
HeLa = assay: Cytotoxicity against human HeLa cells after 72 hrs by alamar blue assay; method in brief: as §1
NCI-H157 = assay: Cytotoxicity against human NCI-H157 cells after 72 hrs by alamar blue assay; settings: NCI-H157, 72 h; method in brief: as §1
Calu-1 = assay: Cytotoxicity against human Calu1 cells after 72 hrs by alamar blue assay; settings: Calu-1, 72 h; method in brief: as §1
A549 = assay: Cytotoxicity against human A549 cells after 72 hrs by alamar blue assay; settings: A549, 72 h; method in brief: as §1
NCI-H460 = assay: Cytotoxicity against human H460 cells after 72 hrs by alamar blue assay; settings: NCI-H460, 72 h; method in brief: as §1
NCI-H1792 = assay: Cytotoxicity against human NCI-H1792 cells after 72 hrs by alamar blue assay; settings: NCI-H1792, 72 h; method in brief: as §1
[3] = Cytotoxicity against human H266 cells after 72 hrs by alamar blue assay; settings: H266, 72 h; method in brief: as §1
[4] = Cytotoxicity against human 292G cells after 72 hrs by alamar blue assay; method in brief: as §1
LOX IMVI = assay: Cytotoxicity against human LOXIMVI cells after 72 hrs by alamar blue assay; method in brief: as §1
HOP-62 = assay: Cytotoxicity against human HOP62 cells after 72 hrs by alamar blue assay; settings: HOP-62, 72 h; method in brief: as §1

SMILES	IC50 [1]	IC50 [2]	IC50 (M14)	IC50 (NCI-H1299)	IC50 (HeLa)	IC50 (NCI-H157)	IC50 (Calu-1)	IC50 (A549)	IC50 (NCI-H460)	IC50 (NCI-H1792)	IC50 [3]	IC50 [4]	IC50 (LOX IMVI)	IC50 (HOP-62)
COc1cc(/C=C/C(=O)OCc2cccc(OCc3c(-c4ccccc4)no[n+]3[O-])c2)ccc1O	4.18 µM	> 50 µM	> 50 µM	> 50 µM	5.64 µM	> 50 µM	> 50 µM	> 50 µM	29.4 µM	> 50 µM	> 50 µM	> 50 µM	> 50 µM	> 50 µM
COC(=O)/C=C/c1ccc(O)c(O)c1 [METHYLCAFFEATE]	5.15 µM	8.89 µM	8.86 µM	3.53 µM	3.77 µM	6.25 µM	5.5 µM	7.54 µM	14.8 µM	6.09 µM	> 50 µM	3.11 µM	21.8 µM	3.86 µM
O=C(/C=C/c1ccc(O)c(O)c1)OCCCO[N+](=O)[O-]	5.77 µM	20 µM	24.8 µM	8.03 µM	3.11 µM	4.34 µM	10.7 µM	10.8 µM	3.31 µM	18.1 µM	> 50 µM	13.5 µM	18.9 µM	10 µM
COc1cc(/C=C/C(=O)OCc2c(-c3ccccc3)no[n+]2[O-])ccc1O	4.98 µM	3.37 µM	14 µM	12.9 µM	7.82 µM	4.53 µM	22.9 µM	2.06 µM	7.03 µM	11.1 µM	13.4 µM	16.5 µM	13.8 µM	8.66 µM
COc1cc(/C=C/C(=O)OCCCO[N+](=O)[O-])ccc1O	17.2 µM	18.4 µM	42.6 µM	28.3 µM	6.7 µM	20.5 µM	> 50 µM	13.2 µM	29 µM	28.5 µM	44 µM	39.4 µM	29.5 µM	19.4 µM
COc1cc(/C=C/C(=O)OCCCCCCO[N+](=O)[O-])ccc1OCCCCCCO[N+](=O)[O-]	> 50 µM	> 50 µM	> 50 µM	> 50 µM	> 50 µM	> 50 µM	27.8 µM	> 50 µM	> 50 µM	> 50 µM	> 50 µM	> 50 µM	> 50 µM	> 50 µM
COc1cc(/C=C/C(=O)Oc2cccc(OCc3c(-c4ccccc4)no[n+]3[O-])c2)ccc1O	14.2 µM	44.6 µM	> 50 µM	> 50 µM	> 50 µM	24.7 µM	> 50 µM	0.72 µM	11.6 µM	> 50 µM	> 50 µM	> 50 µM	49.4 µM	> 50 µM
CCOC(=O)/C=C/c1ccc(O)c(O)c1 [ETHYL CAFFEATE]	4.16 µM	11.2 µM	9.82 µM	4.93 µM	1.96 µM	7.62 µM	17.2 µM	7.22 µM	13.1 µM	18.4 µM	> 50 µM	5.25 µM	6.21 µM	12.5 µM
O=C(/C=C/c1ccc(OCCCCO[N+](=O)[O-])c(O)c1)OCCCCO[N+](=O)[O-]	3.23 µM	> 50 µM	> 50 µM	> 50 µM	3.93 µM	> 50 µM	> 50 µM	0.41 µM	> 50 µM	> 50 µM	> 50 µM	> 50 µM	> 50 µM	> 50 µM
CCOC(=O)/C=C/c1ccc(O)c(OC)c1 [ETHYL FERULATE]	24.9 µM	33.4 µM	> 50 µM	36.8 µM	2.13 µM	32.3 µM	> 50 µM	12.5 µM	29.1 µM	25.6 µM	28.1 µM	32 µM	> 50 µM	26.8 µM
COc1cc(/C=C/C(=O)OCCCCCO[N+](=O)[O-])ccc1O	8.06 µM	21.8 µM	24.5 µM	20.8 µM	13.4 µM	13.4 µM	26.3 µM	6.39 µM	12.3 µM	13 µM	21.2 µM	24.9 µM	> 50 µM	12.5 µM
CCCOC(=O)/C=C/c1ccc(O)c(OC)c1	24.5 µM	18.5 µM	28.1 µM	40.3 µM	5.62 µM	15.2 µM	48.9 µM	15.6 µM	25.2 µM	34.1 µM	20.4 µM	35.9 µM	15.2 µM	22.4 µM
CCCCCOC(=O)/C=C/c1ccc(O)c(OC)c1	> 50 µM	> 50 µM	> 50 µM	> 50 µM	> 50 µM	> 50 µM	> 50 µM	> 50 µM	> 50 µM	> 50 µM	> 50 µM	> 50 µM	> 50 µM	> 50 µM
COc1cc(/C=C/C(=O)OCCCO[N+](=O)[O-])ccc1OCCCO[N+](=O)[O-]	> 50 µM	> 50 µM	> 50 µM	> 50 µM	3.62 µM	> 50 µM	1.42 µM	15.8 µM	> 50 µM	> 50 µM	> 50 µM	> 50 µM	> 50 µM	> 50 µM
COc1cc(/C=C/C(=O)OCCC(C)C)ccc1O [ISOPENTYL FERULATE]	41.5 µM	30.5 µM	45.8 µM	31.5 µM	> 50 µM	40.2 µM	32.2 µM	43.6 µM	45 µM	37.7 µM	48.1 µM	48.4 µM	48.4 µM	31.2 µM
COc1cc(/C=C/C(=O)OCC(C)C)ccc1O	44.8 µM	> 50 µM	> 50 µM	38 µM	28.7 µM	28.3 µM	> 50 µM	34.6 µM	> 50 µM	> 50 µM	35.7 µM	> 50 µM	> 50 µM	> 50 µM
COc1cc(/C=C/C(=O)OCc2ccc(OCc3c(-c4ccccc4)no[n+]3[O-])cc2)ccc1O	11.7 µM	> 50 µM	> 50 µM	> 50 µM	> 50 µM	> 50 µM	> 50 µM	17.2 µM	44.2 µM	> 50 µM	> 50 µM	> 50 µM	> 50 µM	> 50 µM
COc1cc(/C=C/C(=O)OCCOc2no[n+]([O-])c2S(=O)(=O)c2ccccc2)ccc1O	> 50 µM	> 50 µM	> 50 µM	> 50 µM	> 50 µM	> 50 µM	> 50 µM	> 50 µM	> 50 µM	> 50 µM	> 50 µM	> 50 µM	> 50 µM	> 50 µM
O=C(/C=C/c1ccc(O)c(O)c1)OC/C=C/CO[N+](=O)[O-]	0.41 µM	4.31 µM	1.49 µM	0.41 µM	0.4 µM	1.36 µM	0.42 µM	0.4 µM	2.9 µM	0.41 µM	10.3 µM	7.95 µM	0.43 µM	4.65 µM
COc1cc(/C=C/C(=O)OCCCCO[N+](=O)[O-])ccc1O	8.92 µM	20.3 µM	32.5 µM	4.51 µM	6.35 µM	12.9 µM	30.1 µM	8.82 µM	19.5 µM	20.8 µM	24.8 µM	28.4 µM	20.4 µM	13.1 µM
COc1cc(/C=C/C(=O)OCCCCO[N+](=O)[O-])ccc1OCCCCO[N+](=O)[O-]	> 50 µM	> 50 µM	> 50 µM	> 50 µM	0.74 µM	> 50 µM	> 50 µM	> 50 µM	> 50 µM	> 50 µM	> 50 µM	> 50 µM	> 50 µM	> 50 µM
CCCCCOC(=O)/C=C/c1ccc(O)c(O)c1	2.96 µM	6.8 µM	7.48 µM	4.69 µM	2.02 µM	2.28 µM	8.57 µM	5.75 µM	1.91 µM	6.35 µM	7.24 µM	7.73 µM	3.38 µM	5.11 µM
